# Screening results as filed in PubChem BioAssay.
# Neddyl block – inhibitors of cullin neddylation, primary screen, biochemical, TR-FRET, uHTS, NAE and Ubc12 | actives 0.58% (n = 360,000) | calls only at 25 µM | AID 651699, 2012; in the data active means inhibition above about 36%
# Target sequence (P61081 whole entry, looked up): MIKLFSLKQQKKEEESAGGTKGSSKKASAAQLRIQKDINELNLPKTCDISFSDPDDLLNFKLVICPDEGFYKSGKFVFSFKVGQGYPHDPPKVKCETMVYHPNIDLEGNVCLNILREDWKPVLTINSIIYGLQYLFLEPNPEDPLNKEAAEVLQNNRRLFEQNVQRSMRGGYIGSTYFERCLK
# Target sequence (Q13564 whole entry, looked up): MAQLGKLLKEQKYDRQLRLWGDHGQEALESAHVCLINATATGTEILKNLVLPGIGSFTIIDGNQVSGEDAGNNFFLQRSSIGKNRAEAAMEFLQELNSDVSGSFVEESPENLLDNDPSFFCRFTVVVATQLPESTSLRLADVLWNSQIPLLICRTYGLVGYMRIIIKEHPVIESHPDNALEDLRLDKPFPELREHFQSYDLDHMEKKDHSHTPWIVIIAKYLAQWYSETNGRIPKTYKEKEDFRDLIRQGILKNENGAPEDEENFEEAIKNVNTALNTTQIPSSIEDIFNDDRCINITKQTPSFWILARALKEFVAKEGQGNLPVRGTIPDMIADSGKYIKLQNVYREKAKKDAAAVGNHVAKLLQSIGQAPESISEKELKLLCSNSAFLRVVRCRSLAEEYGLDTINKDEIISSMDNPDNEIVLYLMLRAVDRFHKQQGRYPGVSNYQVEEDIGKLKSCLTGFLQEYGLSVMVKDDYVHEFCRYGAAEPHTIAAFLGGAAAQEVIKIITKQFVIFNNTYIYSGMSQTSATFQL
# proKLK7 act – proKLK7 zymogen activators, primary screen, biochemical, fluorescence intensity. Kallikrein-7 (Homo sapiens), P49862. purified proKLK7, EDANS-DABCYL substrate fluorescence; 100% is mature enzyme control, 0% vehicle. activation, % at 7 µM. actives 0.9% (n = 370,000);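 active means activation above the mean of all tested compounds plus 3 SD, computed per campaign excluding outliers beyond control limits, cut at about 13% in these data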
# SKN-1 block – suppressors of acrylamide-induced Pgst-4::GFP reporter in worms, primary screen, SKN-1 inhibitor project, whole organism, uHTS, GFP/RFP fluorescence ratio, strain VP596. inhibition, % at 21.8 µM. C. elegans VP596 Pgst-4::GFP/RFP ratio, 24 h. actives 0.49% (n = 360,000);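 active means interference check ratio from 0.5 to 1.5 plus GFP to RFP signal ratio inhibition reaching or exceeding a fixed threshold, cut at about 30% in these data, passing the limit was not always enough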
# Tn6 DDE FP – inhibitors of Tn6 peptide binding to fibrin DD(E), primary screen, biochemical, fluorescence polarization, human fibrin, Tn6 probe; Fibrinogen beta chain (Homo sapiens), P02675; Fibrin DD(E) TRITC-Tn6 fluorescence polarization displacement; inhibition, % at 8.3 µM; actives 0.21% (n = 370,000);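 active means inhibition above a per-campaign cutoff: mean of compounds within control limits plus 3 SD, cut at about 15% in these data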;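 further: 0% = median of all compound wells on the plate and 100% = blocking peptide control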
# MT1-MMP act inh – blockers of MT1-MMP proenzyme processing, primary screen, HT1080 RFP-PRO-GFP cells, GFP/RFP fluorescence. GFP/RFP ratio fluorescence, overnight; percent of plate control window, DMSO zero. Matrix metalloproteinase-14 (Homo sapiens), P50281. GFP/RFP ratio change, % at 20 µM. actives 0.061% (n = 360,000);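 active means GFP/RFP ratio change of at least 30% with cell ATP level not reduced by more than half and red fluorescence within 50% of control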
#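 Read-out: GFP/RFP fluorescence ratio; Test system: RFP-PRO-GFP reporter HT1080 cells; Compound dosing: single-point 20 µM compound, 1% DMSO; Times: overnight compound exposure at 37 °C.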
# DDE Tn7 FP inh – inhibitors of Tn7 peptide binding to fibrin DD(E), primary screen, biochemical, fluorescence polarization, human fibrin, Tn7 probe. inhibition, % at 8.3 µM. actives 0.13% (n = 370,000). FP displacement of FITC-Tn7 peptide from fibrin DD(E); 0% = median of compound wells per plate. Fibrinogen beta chain (Homo sapiens), P02675. AID 720508, 2013;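 active means inhibition above the mean of compounds falling within the control limits plus 3 SD of them, cut at about 14% in these data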;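 further: 0% = plate median of compound wells and 100% = 10 µM Aha-Tn7 peptide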
#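 Test system – human fibrin DD(E) · Times – 10 min preincubation, 3 h with tracer, room temperature · Detection – fluorescence polarization of the labelled Tn7 tracer · Measure – percent inhibition normalized to high-control wells · Benchmarks – high control wells with 10 µM unlabelled Aha-Tn7 peptide (full inhibition) · Repeats – singlicate testing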
# DDE Tn7 confirm – inhibitors of Tn7 peptide binding to fibrin DD(E), confirmation, biochemical, fluorescence polarization, human fibrin, Tn7 probe. inhibition, % at 8.3 µM. FP displacement of TRITC-Tn7 peptide from DD(E); 0% set at plate's compound-well median. shares compounds with DDE Tn7 FP inh. AID 720628, 2013. actives 5% (n = 460);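 active means inhibition above the campaign cutoff, the mean of compounds within control limits plus 3 SD, cut at about 14% in these data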;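 further: 100% = median FP of high control wells holding Aha-Tn7 inhibitor peptide; displacers lower polarization since freed probe rises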
# DDE Tn7 FP ctr – counter-screen hit for Tn7 peptide-fibrin DD(E) binding disruption; shares compounds with DDE Tn7 FP inh; TRITC-Tn7 probe displacement, fluorescence polarization; inhibition, % at 8.3 µM; actives 3% (n = 460);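 active means inhibition above the cutoff, the mean of compounds lying between the control bounds plus 3 SD of those compounds, cut at about 17% in these data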;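 further: 0% = median of compound sample wells and 100% = excess unlabeled Aha-Tn7 peptide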
# Tn6 DDE ctr – counter-screen for inhibitors of Tn6 peptide binding to fibrin DD(E) | shares compounds with Tn6 DDE FP | TRITC-Tn6 fluorescence polarization displacement; 0% = median of compound wells, not DMSO | inhibition, % at 8.3 µM | actives 2% (n = 680) | AID 720621;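 active means inhibition above the mean of test compounds lying between the control limits plus 3 SD of those, cut at about 14% in these data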;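 further: 0% = median of compound wells and 100% = wells with Aha-Tn7 blocking peptide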
# DDE Tn6 confirm – inhibitors of Tn6 peptide binding to fibrin DD(E), confirmation, biochemical, fluorescence polarization, human fibrin, Tn6 probe. shares compounds with Tn6 DDE FP. actives 10% (n = 680). inhibition, % at 8.3 µM. AID 720631, 2013. FP displacement of TRITC-Tn6 peptide from DD(E); 0% = per-plate median of test wells;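 active means inhibition above the mean of compounds lying within the control limits plus 3 SD, cut at about 16% in these data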;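 further: 100% = high control wells holding a competing inhibitor peptide at 10 µM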
# Numbers without * were called inactive; i = inactive; . = not tested or not shown. Most compounds without a hit are left out; they make up all but 2.2% or so of the library.
SMILES,Neddyl block,proKLK7 act,SKN-1 block,Tn6 DDE FP,MT1-MMP act inh,DDE Tn7 FP inh,DDE Tn7 confirm,DDE Tn7 FP ctr,others
CN(C)c1ccc(C=Cc2nccc3ccccc23)cc1,i,1,48,131*,11,30*,2,54*,Tn6 DDE ctr=2;DDE Tn6 confirm=54*
Nc1cnccc1C(=O)O,i,6,33,46*,-86,14*,-2,-3,Tn6 DDE ctr=-2;DDE Tn6 confirm=-3
CCO/C(C)=N/Oc1cccc(N(C)C)c1,i,0,40,19*,2,8,.,.,Tn6 DDE ctr=3;DDE Tn6 confirm=2
CCCOc1ccc(-c2c(C(=O)N/N=C/c3ccc(OCC)cc3)nnn2-c2nonc2N)cc1,i,-401,5,-1,2,-8,.,.,
N#CC1=C(N)Oc2ccc3ccc(O)cc3c2C1c1ccsc1 (stereo not drawn),i,0,79,169*,13,23*,8,38*,Tn6 DDE ctr=8;DDE Tn6 confirm=38*
COc1ccc(C(=O)N2CCN(c3ccc(NC(=O)c4ccco4)cc3)CC2)cc1,i,0,-6,-1,0,14*,-2,-6,
CCOC(=O)NC(=O)/C(C#N)=C\Nc1sccc1C(=O)OC,i,2,21,16*,-19,17*,1,2,Tn6 DDE ctr=1;DDE Tn6 confirm=2
O=C(Cn1nc(C(=O)O)c2ccccc2c1=O)Nc1cc(C(F)(F)F)ccc1-n1cncn1,i,0,16,5,0,15*,-3,-6,
COc1ccc(/C=C/C(=O)Nc2ccccc2C(N)=O)cc1S(=O)(=O)N1CCOCC1,i,0,1,9,-3,6,.,.,
COc1ccc(CNC(=O)CCS(=O)(=O)c2ccc3c(c2)NC(=O)C(C)S3)cc1 (stereo not drawn),i,0,-9,0,-2,0,.,.,
COc1ccccc1OCC(=O)N1CCN(c2ccccc2OC)CC1,i,0,9,-6,-2,19*,-3,-7,
N/C(=N\OC(=O)COc1ccc([N+](=O)[O-])cc1)c1cccnc1,i,0,0,-1,1,3,.,.,
Cc1ccc(S(=O)(=O)/N=C2/NC(=O)/C(=C\c3ccco3)S2)cc1,i,0,5,8,-14,0,.,.,
CCOc1ccc(Cl)cc1-c1cc(C(=O)NCCc2ccncc2)[nH]n1,i,0,9,-3,-4,-1,.,.,
COc1ccc(NC(=O)CNc2cccc(C#N)c2)cc1Cl,i,0,29,0,2,-5,.,.,
Cc1cc(Nc2ccccc2)nn1C(=O)c1ccc(Cl)cc1,i,0,9,-1,1,7,.,.,
CC(C)OCCCn1c(=NC(=O)c2ccncc2)c(C#N)cc2c(=O)n3ccccc3nc21,i,-1,-5,-13,6,-2,.,.,
CC(C)(C)c1cc(C(=O)N/N=C/c2ccc(F)cc2)n(-c2ccccc2)n1,i,0,10,3,3,14*,3,-1,
CC(C)C(=O)N[C@@H]1c2ccccc2CC[C@@H]1OCc1ccccc1,i,0,6,5,-1,14*,0,-4,
O=C1C(N2CCOCC2)=Cc2cccc3cccc1c23,i,-1,46,38*,-3,22*,0,16*,Tn6 DDE ctr=0;DDE Tn6 confirm=16*
COc1ccc(OC)c(/C=N/NC(=O)c2nnn(-c3nonc3N)c2-c2cccs2)c1,.,10,11,-3,0,-1,.,.,
CCN(C[C@H]1N[C@@](C)(C(=O)OC)[C@H]2C(=O)N(Cc3ccccc3)C(=O)[C@@H]12)C(=O)NC(C)C,i,0,3,-1,3,9,.,.,
CCOC(=O)N1CCN(Cc2nc(-c3ccc(Cl)cc3)no2)CC1,i,0,-3,-1,0,15*,6,-10,
NNC(=O)CSCc1ccc(Cl)cc1Cl,i,-1,-6,-2,1,-2,.,.,
COCCNC(=O)CCn1c(=O)oc2ccccc21,i,0,19,-2,3,-7,.,.,
SMILES,Neddyl block,proKLK7 act,SKN-1 block,Tn6 DDE FP,MT1-MMP act inh,DDE Tn7 FP inh,DDE Tn7 confirm,DDE Tn7 FP ctr,others
CCCCNC(=S)N(C)/N=C/c1ccccc1C(=O)O,i,0,-6,0,-2,14*,-9,-7,
CCN(C(=O)c1cc2c(=O)n3ccccc3nc2s1)C1CCCCC1,.,12,3,-10,0,-5,.,.,
CCN1C(=O)N(C(C)=O)[C@H]2C[C@H](C(=O)N3CCCC3)[C@H](C)[C@H](c3ccccc3)C[C@H]21,.,0,.,8,.,-15,.,.,
O=C1C2C(C(=O)N1/N=C/c1ccco1)C1C=CC2C12CC2 (stereo not drawn),i,0,-4,7,0,-4,.,.,
CC(C)(CNc1ccc([N+](=O)[O-])cc1C#N)N1CCOCC1,i,0,1,2,3,15*,5,2,
CCCCN1C(=O)C(CC(=O)NC2CCCCC2)CC(C(=O)N2CCOCC2)=C1C (stereo not drawn),i,0,5,-5,-1,7,.,.,
